Experimental data: ChEMBL document CHEMBL3745714, “Fragment-based drug discovery of potent and selective MKK3/6 inhibitors” (Bioorg Med Chem Lett, 2016)

Experiments:
Homo sapiens [1] = species on record: Homo sapiens; experiment: Selectivity ratio of IC50 for MKK3 (unknown origin) to IC50 for ERK2 (unknown origin)
Homo sapiens [2] = species on record: Homo sapiens; experiment: Selectivity ratio of IC50 for MKK3 (unknown origin) to IC50 for ASK1 (unknown origin)
Homo sapiens [3] = species on record: Homo sapiens; experiment: Selectivity ratio of IC50 for MKK3 (unknown origin) to IC50 for MLK3 (unknown origin)
Homo sapiens [4] = species on record: Homo sapiens; experiment: Selectivity ratio of IC50 for MKK3 (unknown origin) to IC50 for TAK1 (unknown origin)
Homo sapiens [5] = species on record: Homo sapiens; experiment: Selectivity ratio of IC50 for MKK3 (unknown origin) to IC50 for ERK1 (unknown origin)
Homo sapiens [6] = species on record: Homo sapiens; experiment: Selectivity ratio of IC50 for MKK3 (unknown origin) to IC50 for p38gamma (unknown origin)
Homo sapiens [7] = species on record: Homo sapiens; experiment: Selectivity ratio of IC50 for MKK3 (unknown origin) to IC50 for MEK2 (unknown origin)
Homo sapiens [8] = species on record: Homo sapiens; experiment: Selectivity ratio of IC50 for MKK3 (unknown origin) to IC50 for MEK1 (unknown origin)
[9] = biological target: T1, Dual specificity mitogen-activated protein kinase kinase 3 (Homo sapiens, UniProt P46734); experiment: Inhibition of MKK3 (unknown origin) using [gamma-33P]-ATP after 20 mins by radiometric assay
T1 sequence (P46734 whole entry): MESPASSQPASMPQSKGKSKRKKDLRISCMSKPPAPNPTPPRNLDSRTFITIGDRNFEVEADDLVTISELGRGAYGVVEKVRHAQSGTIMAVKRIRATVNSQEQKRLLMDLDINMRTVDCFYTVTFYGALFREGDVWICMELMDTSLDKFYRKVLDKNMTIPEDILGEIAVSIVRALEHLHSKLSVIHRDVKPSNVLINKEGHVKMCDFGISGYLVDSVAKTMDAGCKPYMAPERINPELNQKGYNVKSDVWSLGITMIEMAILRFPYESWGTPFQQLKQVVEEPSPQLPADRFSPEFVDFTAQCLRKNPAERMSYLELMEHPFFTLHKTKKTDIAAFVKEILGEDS

Homo sapiens [10] = species on record: Homo sapiens; experiment: Selectivity ratio of IC50 for MKK3 (unknown origin) to IC50 for p38alpha (unknown origin)
[11] = biological target: Mitogen-activated protein kinase 14 (Homo sapiens, UniProt Q16539); experiment: Inhibition of p38alpha phosphorylation in human TNFalpha-stimulated U937 cells treated 1 hr before by ELISA; format: cell-based, U-937
Outline: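 U937 human leukemic monocytes were pre-treated with compound across a dose range for one hour, then stimulated with TNFα. Phospho-p38α was quantified by ELISA, and IC50 was taken from the dose-response.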

Homo sapiens [12] = species on record: Homo sapiens; experiment: Selectivity ratio of IC50 for MKK3 (unknown origin) to IC50 for JNK2 (unknown origin)
Homo sapiens [13] = species on record: Homo sapiens; experiment: Selectivity ratio of IC50 for MKK3 (unknown origin) to IC50 for MKK6 (unknown origin)
Homo sapiens [14] = species on record: Homo sapiens; experiment: Selectivity ratio of IC50 for MKK3 (unknown origin) to IC50 for JNK1 (unknown origin)
[15] = biological target: T1, Dual specificity mitogen-activated protein kinase kinase 3; experiment: Binding affinity to MKK3 (unknown origin) by surface plasmon resonance assay
[16] = biological target: T2, Dual specificity mitogen-activated protein kinase kinase 6 (Homo sapiens, UniProt P52564); experiment: Inhibition of MKK6 (unknown origin) using [gamma-33P]-ATP after 20 mins by radiometric assay
T2 sequence (P52564 whole entry): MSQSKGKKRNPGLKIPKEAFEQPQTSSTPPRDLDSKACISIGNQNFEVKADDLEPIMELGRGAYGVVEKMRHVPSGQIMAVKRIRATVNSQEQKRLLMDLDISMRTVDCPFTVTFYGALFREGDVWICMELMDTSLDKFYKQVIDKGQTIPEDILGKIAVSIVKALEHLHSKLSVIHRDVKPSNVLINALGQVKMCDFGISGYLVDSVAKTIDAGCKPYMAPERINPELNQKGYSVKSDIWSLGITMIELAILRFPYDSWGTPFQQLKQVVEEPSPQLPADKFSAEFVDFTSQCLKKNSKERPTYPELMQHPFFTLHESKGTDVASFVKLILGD

Sequence of Mitogen-activated protein kinase 14 (Q16539 whole entry): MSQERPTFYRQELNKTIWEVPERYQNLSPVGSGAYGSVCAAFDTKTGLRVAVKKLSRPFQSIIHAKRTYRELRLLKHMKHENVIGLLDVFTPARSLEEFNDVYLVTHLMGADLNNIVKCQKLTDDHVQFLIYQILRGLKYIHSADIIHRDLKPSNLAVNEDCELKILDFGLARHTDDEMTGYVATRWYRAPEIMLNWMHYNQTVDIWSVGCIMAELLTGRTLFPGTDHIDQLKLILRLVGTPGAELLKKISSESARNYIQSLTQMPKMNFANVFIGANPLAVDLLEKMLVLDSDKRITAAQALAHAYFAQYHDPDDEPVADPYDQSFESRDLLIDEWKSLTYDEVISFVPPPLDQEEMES

Q: How did the Ratio IC50 (Homo sapiens [1]) turn out when `CNc1ccc(-c2ccncc2)nc1C(N)=O` was run?
A: > 100

Q: And the Ratio IC50 (Homo sapiens [2])?
A: > 100

Q: What about the Ratio IC50 (Homo sapiens [3]) of the same compound?
A: > 100

Q: And the Ratio IC50 (Homo sapiens [4])?
A: > 100

Q: And the Ratio IC50 (Homo sapiens [5])?
A: > 100

Q: What about the Ratio IC50 (Homo sapiens [6]) of the same compound?
A: > 100

Q: And the Ratio IC50 (Homo sapiens [7])?
A: > 100

Q: What about the Ratio IC50 (Homo sapiens [8]) of the same compound?
A: > 100

Q: And the IC50 [9]?
A: 4 nM

Q: And the Ratio IC50 (Homo sapiens [10])?
A: > 100

Q: And the IC50 [11]?
A: 2700 nM

Q: And the Ratio IC50 (Homo sapiens [12])?
A: > 100

Q: And the Ratio IC50 (Homo sapiens [13])?
A: < 9

Q: And the Ratio IC50 (Homo sapiens [14])?
A: > 100

Q: With `NC(=O)c1nc(-c2ccns2)c2ccccn12` as the compound, how does the Ratio IC50 (Homo sapiens [1]) read?
A: > 100

Q: What about the Ratio IC50 (Homo sapiens [2]) of the same compound?
A: > 100

Q: What about the Ratio IC50 (Homo sapiens [3]) of the same compound?
A: > 100

Q: And the Ratio IC50 (Homo sapiens [4])?
A: 23

Q: What about the Ratio IC50 (Homo sapiens [5]) of the same compound?
A: > 100

Q: What about the Ratio IC50 (Homo sapiens [6]) of the same compound?
A: > 100

Q: And the Ratio IC50 (Homo sapiens [7])?
A: > 100

Q: What about the Ratio IC50 (Homo sapiens [8]) of the same compound?
A: 86

Q: What about the IC50 [9] of the same compound?
A: 4 nM

Q: And the Ratio IC50 (Homo sapiens [10])?
A: > 100

Q: What about the IC50 [11] of the same compound?
A: 730 nM

Q: And the Ratio IC50 (Homo sapiens [12])?
A: > 100

Q: And the Ratio IC50 (Homo sapiens [13])?
A: 12

Q: What about the Ratio IC50 (Homo sapiens [14]) of the same compound?
A: > 100

Q: `NC(=O)c1nc(-c2ccncc2)c2ccccn12` was tested. Which IC50 [9] did it give?
A: 150 nM

Q: Which Kd [15] does the source give for `NC(=O)c1nnc2ccccc2c1N` here?
A: 2000 nM

Q: And the IC50 [16]?
A: 16000 nM

Q: What about the IC50 [9] of the same compound?
A: 37000 nM

Q: `NC(=O)c1nc(-c2ccccc2)ccc1N` was tested. Which IC50 [9] did it give?
A: 4200 nM

Q: How did the IC50 [9] turn out when `NC(=O)c1nc(-c2ccncc2)ccc1N` was run?
A: 30 nM
